≈ marks a conversion by molar mass, not a printed value. Calls of active or inactive are those of the source. The calls are words filed in the database; no cut-off is given here.
Key:
[1] = test system: Paenibacillus polymyxa; experiment: Antibacterial activity against Paenibacillus polymyxa DSM 36 assessed as growth inhibition after 24 to 48 hrs; type: functional
[2] = Cytotoxicity against HUVEC after 5 days by MTT assay; type: cell-based; conditions: human, HUVEC cells
Outline: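 Nontransformed HUVEC kept in EBM-2 with 10% FBS at 37 °C under 10% CO2. MTT read-out in 96-well plates gives the IC50, with methanol as negative control.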

[3] = test system: Aspergillus flavus; experiment: Antifungal activity against Aspergillus flavus DSM 1959 assessed as growth inhibition after 24 to 48 hrs; type: functional
Outline: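 Fungus grown at 30 °C, 160 rpm for 24−48 h, then tested by 1:1 serial dilution in MYC medium (1.0% glucose, 1.0% phytone peptone, 50 mM HEPES, pH 7.0) in 96-well plates. MIC read as the lowest concentration preventing visible growth.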

[4] = Antifungal activity against Trichosporon oleaginosus DSM 11815 assessed as growth inhibition after 24 to 48 hrs; type: functional; conditions: Cutaneotrichosporon oleaginosum
Outline: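 Yeast pre-grown at 30 °C and 160 rpm for 24−48 h, then adjusted to OD548 0.1. Tested by 1:1 serial dilution in 96-well plates in MYC medium (1.0% glucose, 1.0% phytone peptone, 50 mM HEPES, pH 7.0). MIC was the lowest concentration preventing visible growth.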

[5] = test system: Wickerhamomyces anomalus; experiment: Antifungal activity against Wickerhamomyces anomalus DSM 6766 assessed as growth inhibition after 24 to 48 hrs; type: functional
Outline: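 Yeast grown at 30 °C, 160 rpm for 24−48 h and adjusted to OD548 0.1, then tested by 1:1 serial dilution in MYC medium (1.0% glucose, 1.0% phytone peptone, 50 mM HEPES, pH 7.0) in 96-well plates. MIC taken as the lowest concentration preventing visible growth.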

[6] = test system: Chromobacterium violaceum; experiment: Antibacterial activity against Chromobacterium violaceum DSM 30191 assessed as growth inhibition after 24 to 48 hrs; type: functional
[7] = test system: Nocardia sp.; experiment: Antibacterial activity against Nocardia sp. DSM 43069 assessed as growth inhibition after 24 to 48 hrs; type: functional
[8] = test system: L929; experiment: Cytotoxicity against mouse L929 cells after 5 days by MTT assay; type: functional; conditions: L929, 120 h, read-out: LD50 (the source's name)
Outline: (§1)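 A549, KB-3-1 and mouse fibroblast L929 cells cultured in DMEM plus 10% FBS at 37 °C, 10% CO2. IC50 determined by MTT assay in 96-well microplates; methanol served as negative control.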

[9] = Cytotoxicity against human KB3-1 cells after 5 days by MTT assay; type: functional; conditions: KB 3-1, 120 h, read-out: LD50 (the source's name); outline: as §1
[10] = test system: A549; experiment: Cytotoxicity against human A549 cells after 5 days by MTT assay; type: functional; conditions: A549, 120 h, read-out: LD50 (the source's name); outline: as §1
[11] = test system: Mycolicibacterium diernhoferi; experiment: Antibacterial activity against Mycobacterium diernhoferi DSM 43542 assessed as growth inhibition after 24 to 48 hrs; type: functional
[12] = test system: Mycobacterium sp.; experiment: Antibacterial activity against Mycobacterium sp. DSM 43270 assessed as growth inhibition after 24 to 48 hrs; type: functional
[13] = test system: Aspergillus fumigatus; experiment: Antifungal activity against Aspergillus fumigatus DSM 15966 assessed as growth inhibition after 24 to 48 hrs; type: functional
Outline: (§2)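 Fungi pre-grown at 30 °C and 160 rpm for 24−48 h. Tested by 1:1 serial dilution in 96-well microtiter plates in MYC medium (1.0% glucose, 1.0% phytone peptone, 50 mM HEPES, pH 7.0). MIC was the lowest concentration preventing visible growth.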

[14] = test system: Mucor hiemalis; experiment: Antifungal activity against Mucor hiemalis DSM 2656 assessed as growth inhibition after 24 to 48 hrs; type: functional; outline: as §2
[15] = test system: SK-OV-3; experiment: Cytotoxicity against human SKOV3 cells after 5 days by MTT assay; type: functional; conditions: SK-OV-3, 120 h, read-out: LD50 (the source's name)
Outline: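 Human ovarian carcinoma SKOV3 cells maintained in McCoy's medium with 10% FBS, 37 °C, 10% CO2. IC50 obtained from MTT assay in 96-well plates, with methanol as negative control.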

Row | SMILES | MIC [1] | IC50 at 120 h [2] [µM] | MIC [3] | MIC [4] | MIC ([5]; Hansenula anomala) [µg/mL] | MIC [6] | MIC [7] | CC50 [8] [µM] | CC50 [9] [µM] | CC50 [10] [µM] | MIC [11] | MIC [12] | MIC [13] | MIC [14] | CC50 [15] [µM] | MIC [5]
1 | CN(C)[C@@H]1C(O)=C(C(N)=O)C(=O)[C@@]2(O)C(O)=C3C(=O)c4c(O)cccc4[C@@](C)(O)[C@H]3[C@H](O)[C@@H]12.Cl [OXYTETRACYCLINE HYDROCHLORIDE] | 6.7 µg/mL |  |  |  |  |  |  |  |  |  |  |  |  |  |  | 
2 | Oc1cccc2nc3c(O)cccc3nc12 | 66.7 µg/mL (≈ 314 µM) | 3.81 | inactive | inactive | 33.3 (≈ 157 µM) | 66.7 µg/mL (≈ 314 µM) | 33.3 µg/mL (≈ 157 µM) | 11.3 | 5.81 | 5.65 | 33.3 µg/mL (≈ 157 µM) | 66.7 µg/mL (≈ 314 µM) | inactive | 33.3 µg/mL (≈ 157 µM) | 2.59 | 
3 | C[C@@H]1[C@H](O)[C@@H](C)/C=C/C=C/C=C/C=C/C=C/C=C/C=C/[C@H](O[C@@H]2O[C@H](C)[C@@H](O)[C@H](N)[C@@H]2O)C[C@@H]2O[C@](O)(C[C@@H](O)C[C@@H](O)[C@H](O)CC[C@@H](O)C[C@@H](O)CC(=O)O[C@H]1C)C[C@H](O)[C@H]2C(=O)O [AMPHOTERICIN B] |  |  | 1 µg/mL (≈ 1.08 µM) |  |  |  |  |  |  |  |  |  | < 0.52 µg/mL |  |  | 
4 | COC1=CC(=O)O[C@H](c2coc(/C(=C/c3ccc(Cl)[nH]3)CO)n2)[C@@H]1C | inactive | > 27.4 | inactive | inactive |  | inactive | inactive | > 27.4 | > 27.4 | > 27.1 | inactive | inactive | inactive | 33.3 µg/mL (≈ 91.3 µM) | > 27.4 | inactive
5 | OC[C@H]1O[C@H](Oc2cccc3nc4c(O)cccc4nc23)[C@@H](O)[C@@H]1O | inactive |  | inactive | inactive |  | inactive | inactive |  |  |  | 66.6 µg/mL (≈ 193 µM) |  | 33.3 µg/mL (≈ 96.7 µM) | inactive |  | inactive
6 | C[C@@H]1[C@H](O)[C@@H](C)/C=C/C=C/CC/C=C/C=C/C=C/C=C/[C@H](O[C@@H]2O[C@H](C)[C@@H](O)[C@H](N)[C@@H]2O)C[C@@H]2O[C@](O)(C[C@@H](O)[C@H](O)CC[C@@H](O)C[C@@H](O)C[C@@H](O)CC(=O)O[C@H]1C)C[C@H](O)[C@H]2C(=O)O.O |  |  |  |  | 0.52 |  |  |  |  |  |  |  |  | 2.1 µg/mL |  | 
7 | CN[C@@H]1[C@H](O[C@H]2[C@H](O[C@H]3[C@H](O)[C@@H](O)[C@H](N=C(N)N)[C@@H](O)[C@@H]3N=C(N)N)O[C@@H](C)[C@]2(O)C=O)O[C@@H](CO)[C@H](O)[C@H]1O.CN[C@@H]1[C@H](O[C@H]2[C@H](O[C@H]3[C@H](O)[C@@H](O)[C@H](N=C(N)N)[C@@H](O)[C@@H]3N=C(N)N)O[C@@H](C)[C@]2(O)C=O)O[C@@H](CO)[C@H](O)[C@H]1O.O=S(=O)(O)O.O=S(=O)(O)O.O=S(=O)(O)O [STREPTOMYCIN SULFATE] |  |  |  | 0.1 µg/mL |  | 2.1 µg/mL | < 0.52 µg/mL |  |  |  | < 0.52 µg/mL | 2.1 µg/mL |  |  |  | 
